# Active and inactive are the calls of the source. The rule behind the calls is not given here.
# Legend:
# Candida albicans [1] = experiment: Antibiofilm activity against Candida albicans ATCC 28366 at up to 96 ug/ml incubated for 24 to 48 hrs by crystal violet staining based absorbance spectrometry analysis; format: functional, organism-based; settings: dose <= 96.0 µg/ml, time 24-48 hrs
# Procedure, shortened: (§1)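 Overnight cultures (37 °C, aerobic, Sabouraud pH 7.0) adjusted to OD660 0.2, mixed 1:1 with two-fold serial dilutions in medium and incubated at 37 °C. Biofilm stained with crystal violet, dye released in 75% ethanol, A550 read. Growth relative to compound-free wells (100%) after blank subtraction. At least two independent experiments in triplicate, t test.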
# Candida albicans [2] = experiment: Antibiofilm activity against Candida albicans ATCC 28366 assessed as disruption of preformed biofilm incubated for 12 hrs by crystal violet staining based absorbance spectrometry analysis; format: functional, organism-based
# Procedure, shortened: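 Mature biofilms grown 36 to 48 h in Sabouraud pH 7.0 without compound; medium and free cells removed, rinsed with 50 mM PBS pH 7.0, then two-fold serial dilutions in PBS added for 12 h at 37 °C. Residual biofilm stained with crystal violet, dye released in 75% ethanol, A550 read. PBS-treated biofilms as controls.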
# Candida albicans [3] = experiment: Antifungal activity against Candida albicans ATCC 28366 assessed as reduction in fungal growth incubated for 24 hrs by plate count determination; format: functional, organism-based
# Candida albicans [4] = experiment: Antibiofilm activity against Candida albicans ATCC 28366 incubated for 24 to 48 hrs by crystal violet staining based absorbance spectrometry analysis; format: functional, organism-based; settings: time 24-48 hrs; procedure, shortened: as §1
# Candida albicans [5] = experiment: Antibiofilm activity against Candida albicans LAM-1 assessed as inhibition of morphogenesis at 8 ug/ml incubated for 4 hrs in spider medium by microscopic analysis; format: functional, organism-based; settings: dose 8.0 µg/ml
# Procedure, shortened: (§2)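 Yeast-form cells grown overnight in YPD at 30 °C. 50 µL inoculated into 5 mL hypha-inducing medium (e.g., Spider: 1% nutrient broth, 1% mannitol, 0.2% K2HPO4, pH 7.2) containing two-fold dilutions, then 4 h at 37 °C. At least 100 cells per replicate counted as hypha (pseudohyphae and intermediates included) or yeast. Compound-free control for maximal conversion. At least two independent experiments in triplicate.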
# Candida albicans [6] = experiment: Antibiofilm activity against Candida albicans ATCC 28366 assessed as inhibition of morphogenesis at 8 ug/ml incubated for 4 hrs in spider medium by microscopic analysis; format: functional, organism-based; settings: dose 8.0 µg/ml; procedure, shortened: as §2
# Candida albicans [7] = experiment: Antibiofilm activity against Candida albicans ATCC 28366 assessed as reduction in fungal growth at 8 ug/ml incubated for 4 hrs in spider medium by plate count determination; format: functional, organism-based; settings: dose 8.0 µg/ml
# Procedure, shortened: (§3)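 After the 4 h, 37 °C morphogenesis incubation in Spider medium (YPD overnight inoculum, 50 µL into 5 mL), OD660 measured to follow fungal growth; C. albicans viability confirmed by plate count.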
# Candida albicans [8] = experiment: Antibiofilm activity against Candida albicans LAM-1 assessed as reduction in fungal growth at 8 ug/ml incubated for 4 hrs in spider medium by plate count determination; format: functional, organism-based; settings: dose 8.0 µg/ml; procedure, shortened: as §3
# Candida albicans [9] = experiment: Antibiofilm activity against Candida albicans ATCC 28366 assessed as inhibition of filamentation at 8 ug/ml incubated for 4 hrs in Lee's medium by microscopic analysis; format: functional, organism-based; settings: dose 8.0 µg/ml; procedure, shortened: as §2
# Candida albicans [10] = experiment: Antibiofilm activity against Candida albicans ATCC 28366 assessed as inhibition of morphological switching at 8 ug/ml incubated for 4 hrs in YPD medium with fetal bovine serum by microscopic analysis; format: functional, organism-based; settings: dose 8.0 µg/ml; procedure, shortened: as §2
# Candida albicans [11] = experiment: Antibiofilm activity against Candida albicans ATCC 28366 assessed as inhibition of N-acetylglucosamine induced morphological switching at 8 ug/ml incubated for 4 hrs by microscopic analysis; format: functional, organism-based; settings: dose 8.0 µg/ml; procedure, shortened: as §2
# Candida albicans [12] = experiment: Antibiofilm activity against Candida albicans ATCC 28366 assessed as inhibition of nitrogen deprivation induced morphological switching at 8 ug/ml incubated for 4 hrs in SLAD media by microscopic analysis; format: functional, organism-based; settings: dose 8.0 µg/ml; procedure, shortened: as §2
# Candida albicans [13] = experiment: Antibiofilm activity against Candida albicans ATCC 28366 at 1 ug/ml incubated for 24 to 48 hrs by crystal violet staining based absorbance spectrometry analysis; format: functional, organism-based; settings: dose 1.0 µg/ml, time 24-48 hrs; procedure, shortened: as §1
# Candida albicans [14] = experiment: Antibiofilm activity against Candida albicans LAM-1 at 4 ug/ml incubated for 24 to 48 hrs by crystal violet staining based absorbance spectrometry analysis; format: functional, organism-based; settings: dose 4.0 µg/ml, time 24-48 hrs; procedure, shortened: as §1
# Candida albicans [15] = experiment: Antifungal activity against Candida albicans ATCC 28366 assessed as inhibition of fungal growth incubated for 24 hrs by plate count determination; format: functional
# Procedure, shortened: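 Biofilm-assay setup (Sabouraud pH 7.0, inoculum OD660 0.2, serial two-fold dilutions, 37 °C). […] Highest value kept when replicates differ. At least two independent experiments in triplicate.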
# Candida albicans [16] = experiment: Antifungal activity against Candida albicans ATCC 28366 assessed as reduction in fungal growth at up to 64 ug/ml incubated for 24 hrs by plate count determination; format: functional, organism-based; settings: dose <= 64.0 µg/ml
# Candida albicans [17] = experiment: Antibiofilm activity against Candida albicans ATCC 28366 assessed as inhibition of biofilm formation at 0.5 to 32 ug/ml incubated for 24 to 48 hrs by crystal violet staining based absorbance spectrometry analysis; format: functional, organism-based; settings: dose 0.5-32 µg/ml, time 24-48 hrs; procedure, shortened: as §1
# Candida albicans [18] = experiment: Antibiofilm activity against Candida albicans ATCC 28366 assessed as reduction in hyphae formation at 4 ug/ml incubated for 4 hrs in spider medium by microscopic analysis; format: functional, organism-based; settings: dose 4.0 µg/ml; procedure, shortened: as §2
# Candida albicans [19] = experiment: Antibiofilm activity against Candida albicans ATCC 28366 assessed as short hyphae formation at 2 ug/ml incubated for 4 hrs in spider medium by microscopic analysis; format: functional, organism-based; settings: dose 2.0 µg/ml; procedure, shortened: as §2
# Candida albicans [20] = experiment: Antibiofilm activity against Candida albicans ATCC 28366 assessed as small subpopulation of hyphae formation at 2 ug/ml incubated for 4 hrs in spider medium by microscopic analysis; format: functional, organism-based; settings: dose 2.0 µg/ml; procedure, shortened: as §2
# Candida albicans [21] = experiment: Antibiofilm activity against Candida albicans ATCC 28366 assessed as reduction in filamentation by measuring joint hyphae cell elongation at 1 ug/ml incubated for 4 hrs in spider medium by microscopic analysis; format: functional, organism-based; settings: dose 1.0 µg/ml; procedure, shortened: as §2
# Candida albicans [22] = experiment: Antibiofilm activity against Candida albicans ATCC 28366 assessed as inhibition of morphogenesis at 1 to 4 ug/ml incubated for 4 hrs in spider medium by microscopic analysis; format: functional, organism-based; settings: dose 1-4 µg/ml; procedure, shortened: as §2
# Candida albicans [23] = experiment: Antibiofilm activity against Candida albicans ATCC 28366 assessed as reduction in fungal growth at 1 to 4 ug/ml incubated for 4 hrs in spider medium by plate count determination; format: functional, organism-based; settings: dose 1-4 µg/ml; procedure, shortened: as §3
# Candida albicans [24] = experiment: Antibiofilm activity against Candida albicans LAM-1 assessed as reduction in fungal growth at 1 to 4 ug/ml incubated for 4 hrs in spider medium by plate count determination; format: functional, organism-based; settings: dose 1-4 µg/ml; procedure, shortened: as §3
# Candida albicans [25] = experiment: Antibiofilm activity against Candida albicans ATCC 28366 assessed as inhibition of filamentation at 2 ug/ml incubated for 4 hrs in Lee's medium by microscopic analysis; format: functional, organism-based; settings: dose 2.0 µg/ml; procedure, shortened: as §2
# Candida albicans [26] = experiment: Antibiofilm activity against FITC labeled Candida albicans ATCC 28366 in human GMSM-K cells assessed as reduction in fungal adherence to cells incubated for 4 hrs by fluorescence microscopic analysis; format: functional, organism-based; settings: dose 6-48 µg/ml
# Procedure, shortened: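 Confluent GMSM-K monolayers (DMEM, 10% FBS) pre-incubated 30 min with two-fold dilutions in DMEM (37 °C, 5% CO2). FITC-labelled yeast (0.03 mg/mL FITC in 0.5 M NaHCO3 pH 8, 30 min, 37 °C) added at MOI 10³ for 4 h. After PBS washes, fluorescence read (ex 495/em 525 nm) as % of compound-free wells. Two independent experiments in triplicate.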
# Candida albicans [27] = experiment: Antibiofilm activity against Candida albicans ATCC 28366 assessed as inhibition of morphological switching at 1 ug/ml incubated for 4 hrs in YPD medium with fetal bovine serum by microscopic analysis; format: functional, organism-based; settings: dose 1.0 µg/ml; procedure, shortened: as §2
# Candida albicans [28] = experiment: Antibiofilm activity against Candida albicans ATCC 28366 assessed as inhibition of N-acetylglucosamine induced morphological switching at 1 to 4 ug/ml incubated for 4 hrs by microscopic analysis; format: functional, organism-based; settings: dose 1-4 µg/ml; procedure, shortened: as §2
# Candida albicans [29] = experiment: Antibiofilm activity against Candida albicans ATCC 28366 assessed as inhibition of nitrogen deprivation induced morphological switching at 1 to 4 ug/ml incubated for 4 hrs in SLAD media by microscopic analysis; format: functional, organism-based; settings: dose 1-4 µg/ml; procedure, shortened: as §2
# [30] = Cytotoxicity against human B11 cells assessed as reduction in cell viability at 96 ug/ml incubated for 2 hrs by MTT assay; format: toxicity, cell-based; settings: b11, 2 h, dose 96 µg/ml
# Procedure, shortened: (§4)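 B11 human oral epithelial cells in K-SFM with bovine pituitary extract and EGF, grown to confluence (1 × 10⁵ cells/well, 37 °C, 5% CO2). Treated with two-fold dilutions from 96 to 1.5 µg/mL for 2 or 24 h, then MTT viability read. Triplicate, mean ± SD.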
# [31] = Cytotoxicity against human B11 cells assessed as reduction in cell viability at >=24 ug/ml incubated for 24 hrs by MTT assay; format: toxicity, cell-based; settings: b11, 24 h, dose > 24 µg/ml; procedure, shortened: as §4
# Candida albicans [32] = experiment: Antibiofilm activity against Candida albicans ATCC 28366 at 48 ug/ml incubated for 24 to 48 hrs by crystal violet staining based absorbance spectrometry analysis; format: functional, organism-based; settings: dose 48.0 µg/ml, time 24-48 hrs; procedure, shortened: as §1
# Candida albicans [33] = experiment: Antibiofilm activity against Candida albicans ATCC 28366 assessed as inhibition of biofilm formation at 2 ug/ml incubated for 24 to 48 hrs by crystal violet staining based absorbance spectrometry analysis; format: functional, organism-based; settings: dose 2.0 µg/ml, time 24-48 hrs; procedure, shortened: as §1
# Candida albicans [34] = experiment: Fungicidal activity against Candida albicans ATCC 28366 assessed as prevention of colony formation incubated for 24 hrs; format: functional
smiles,measurement,setting,value
c1ccc(C[C@H]2CN[C@@H](Cc3ccccc3)CN2)cc1,Activity,Candida albicans [1],inactive
same,Activity,Candida albicans [2],inactive
Oc1ccc(C[C@@H]2CN[C@H](Cc3ccccc3)CN2)cc1,Activity,Candida albicans [3],inactive
same,Activity,Candida albicans [4],inactive
same,Activity,Candida albicans [2],inactive
Oc1ccc(C[C@H]2CN[C@@H](Cc3ccccc3)CN2)cc1,Activity,Candida albicans [3],inactive
same,Activity,Candida albicans [4],inactive
same,Activity,Candida albicans [2],inactive
CN1C[C@H](Cc2ccc(OCc3ccccc3)cc2)N(C)C[C@@H]1Cc1ccccc1,Activity,Candida albicans [3],inactive
same,Activity,Candida albicans [4],inactive
same,inhibition,Candida albicans [5],inactive
same,inhibition,Candida albicans [6],inactive
same,Activity,Candida albicans [7],inactive
same,Activity,Candida albicans [8],inactive
same,inhibition,Candida albicans [9],inactive
same,inhibition,Candida albicans [10],inactive
same,inhibition,Candida albicans [11],inactive
same,inhibition,Candida albicans [12],inactive
c1ccc(COc2ccc(C[C@H]3CN[C@@H](Cc4ccccc4)CN3)cc2)cc1,Activity,Candida albicans [13],Active
same,Activity,Candida albicans [14],Active
same,MIC,Candida albicans [15],96 µg/mL
same,Activity,Candida albicans [16],inactive
same,inhibition,Candida albicans [17],Active
same,Activity,Candida albicans [2],inactive
same,Activity,Candida albicans [18],Active
same,Activity,Candida albicans [19],Active
same,Activity,Candida albicans [20],Active
same,Activity,Candida albicans [21],inactive
same,inhibition,Candida albicans [22],Active
same,Activity,Candida albicans [23],inactive
same,Activity,Candida albicans [24],inactive
same,inhibition,Candida albicans [25],Active
same,Activity,Candida albicans [26],Dose-Dependent Effect
same,inhibition,Candida albicans [27],Active
same,inhibition,Candida albicans [28],inactive
same,inhibition,Candida albicans [29],inactive
same,Activity,[30],Toxic
same,Activity,[31],Toxic
CN1C[C@H](Cc2ccc(O)cc2)N(C)C[C@@H]1Cc1ccc(O)cc1,Activity,Candida albicans [3],inactive
same,Activity,Candida albicans [4],inactive
c1ccc(COc2ccc(C[C@H]3CN[C@H](Cc4ccc(OCc5ccccc5)cc4)CN3)cc2)cc1,MIC,Candida albicans [15],> 128 µg/mL
same,Activity,Candida albicans [32],Active
same,Activity,Candida albicans [2],inactive
CN1C[C@@H](Cc2ccccc2)N(C)C[C@H]1Cc1ccccc1,Activity,Candida albicans [1],inactive
c1ccc(C[C@H]2CN[C@H](Cc3ccccc3)CN2)cc1,Activity,Candida albicans [1],inactive
same,Activity,Candida albicans [2],inactive
c1ccc(COc2ccc(C[C@@H]3CN[C@H](Cc4ccc(OCc5ccccc5)cc4)CN3)cc2)cc1,MIC,Candida albicans [15],24 µg/mL
same,inhibition,Candida albicans [33],Active
same,MFC,Candida albicans [34],24 µg/mL
same,Activity,Candida albicans [2],inactive
